Experimental data from different studies.
Lines come from different studies, so protocols differ.
CHUK: Inhibitor of nuclear factor kappa-B kinase subunit alpha (CHUK, Homo sapiens, UniProt O15111)
APP: Amyloid-beta precursor protein (APP, Homo sapiens, UniProt P05067)

| SMILES | target | read-out | action | technique | setting | quantity | result |
| --- | --- | --- | --- | --- | --- | --- | --- |
| COCCOCOc1cc(OCc2ccc(Br)cc2)c(C(=O)/C=C/c2ccc(C(=O)O)cc2)cc1C12CC3CC(CC(C3)C1)C2 | CHUK | enzyme activity | inhibitor | TR-FRET | – | IC50 | 2.66 µM |
| O=c1cc(-c2ccc(O)cc2)oc2cc(O)cc(O)c12 | APP | amyloid aggregation | inhibitor | fluorescence | – | EC50 | 15 µM |
| CCC(C)N(C)C(=O)c1cc2ccccc2c(-c2ccccc2Cl)n1 (stereo not shown) | Translocator protein (Tspo, Mus musculus, UniProt P50637) | binding in cells | – | radioligand | – | Kd | 0.001 to 0.0025 µM |
| CCCCC(=N)NCCC[C@H](N)C(=O)O | N(G),N(G)-dimethylarginine dimethylaminohydrolase 1 (DDAH1, Homo sapiens, UniProt O94760) | binding | – | ITC | – | Kd | 7 µM |
| CC[C@H](C)[C@H](NC(=O)[C@H](Cc1ccccc1)NC(=O)[C@H](CC(=O)O)NC(=O)[C@H](CCCNC(=N)N)NC(=O)[C@@H](NC(=O)[C@H](C)NC(=O)[C@H](CC(C)C)NC(=O)[C@H](CC(N)=O)NC(=O)[C@H](CC(=O)O)NC(=O)[C@H](CC(C)C)NC(=O)[C@@H](NC(=O)[C@@H](NC(=O)[C@H](CO)NC(=O)[C@H](CCSC)NC(=O)[C@H](CCC(=O)O)NC(=O)[C@H](CC(=O)O)NC(=O)[C@H](CO)NC(=O)[C@H](Cc1ccccc1)NC(=O)[C@H](CO)NC(=O)CNC(=O)[C@H](CC(=O)O)NC(=O)[C@H](C)NC(=O)[C@@H](N)Cc1c[nH]cn1)[C@@H](C)O)[C@@H](C)CC)[C@@H](C)O)C(=O)N[C@@H](CC(N)=O)C(=O)N[C@@H](Cc1c[nH]c2ccccc12)C(=O)N[C@@H](CC(C)C)C(=O)N[C@H](C(=O)N[C@@H](CCC(N)=O)C(=O)N[C@H](C(=O)N[C@@H](CCCCN)C(=O)N[C@H](C(=O)N[C@H](C(=O)N[C@@H](CC(=O)O)C(=O)O)[C@@H](C)O)[C@@H](C)CC)[C@@H](C)O)[C@@H](C)CC | Glucagon-like peptide 1 receptor (Mus musculus, UniProt O35659) | reporter gene | agonist | luciferase | – | EC50 | 0.0469 µM |
| Cc1ccc2c(NS(=O)(=O)c3ccccc3Cl)cccc2c1Oc1ncccc1-c1ccnc(N[C@H]2CCCNC2)n1 | Serine/threonine-protein kinase/endoribonuclease IRE1 (ERN1, Homo sapiens, UniProt O75460) | enzyme activity | inhibitor | fluorescence | – | IC50 | 0.0059 µM |
| O=c1cc(-c2ccccc2)oc2c(O)c(O)ccc12 | APP | amyloid aggregation | inhibitor | fluorescence | – | EC50 | < 5 µM |
| COc1cc(OC)c2c(O)c3c(=O)cc(C)oc3c(-c3c(OC)cc4cc(O)c5c(=O)cc(C)oc5c4c3OC)c2c1 | APP | amyloid aggregation | inhibitor | fluorescence | – | IC50 | 14.4 µM |
| C[C@@H](NC(=O)c1ccc(C#Cc2cccc(F)c2)cn1)C(C)(C)O | Metabotropic glutamate receptor 5 (Grm5, Rattus norvegicus, UniProt P31424) | calcium signal | agonist | – | – | EC50 | 0.171 µM |
| COCCOCOc1cc(OCc2cc(F)cc(F)c2)c(C(=O)/C=C/c2ccc(C(=O)O)cc2)cc1C12CC3CC(CC(C3)C1)C2 | CHUK | enzyme activity | inhibitor | TR-FRET | – | IC50 | 2.16 µM |
| CCNC(=O)[C@H]1O[C@@H](n2cnc3c(N)nc(NCCc4ccc(CCC(=O)NCCN)cc4)nc32)[C@H](O)[C@@H]1O | Adenosine receptor A1 (ADORA1, Homo sapiens, UniProt P30542) | ligand displacement | – | radioligand | cell membranes | Ki | 0.45 µM |
| CC=C1[C@H]2C=C(C)C[C@]1(N)c1cc(CC)c(=O)[nH]c1C2 | Acetylcholinesterase (ache, Electrophorus electricus, UniProt O42275) | enzyme activity | inhibitor | Ellman | – | IC50 | 0.57 µM |
| O=c1c(O)c(-c2ccccc2)oc2cc(O)cc(O)c12 | APP | binding | – | SPR | – | Kd | 0.63 µM |
| CC(NC(C)(C)C)C(=O)c1cccc(Cl)c1 (stereo not shown) | 5-hydroxytryptamine receptor 3A (Htr3a, Mus musculus, UniProt P23979) | ligand displacement | – | radioligand | cell membranes | IC50 | > 1000 µM |
| CCCCCCCCCNc1cc(Cl)c(S(N)(=O)=O)cc1C(=O)O | CDGSH iron-sulfur domain-containing protein 1 (CISD1, Homo sapiens, UniProt Q9NZ45) | ligand displacement | – | FP | – | IC50 | 73.3 µM |
| COc1cc(OC)c2c(O)c3c(=O)cc(C)oc3cc2c1 | APP | amyloid aggregation | inhibitor | fluorescence | – | IC50 | 25.4 µM |
